Screening data: PubChem, several laboratories
An excerpt weighted towards active compounds, which were near 0.89% of everything screened.
MDM2 E3 inh: Mdm2 E3 ligase (human) inhibition; Q00987; cell-based MDM2 ubiquitination luciferase reporter, 2 h; 0 = plate control, 100 = twice control, blank-subtracted; signal enhancement, % at 5 µM; 0.11% of 210,000 active; AID 1230;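 active = signal enhancement of 30% or more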;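 note: luminescence tracks abundance of the self-degrading MDM2-luciferase fusion protein; higher signal means inhibition of MDM2 E3 ligase activity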
Target sequence (Q00987 whole entry, looked up, the tested form may be a part): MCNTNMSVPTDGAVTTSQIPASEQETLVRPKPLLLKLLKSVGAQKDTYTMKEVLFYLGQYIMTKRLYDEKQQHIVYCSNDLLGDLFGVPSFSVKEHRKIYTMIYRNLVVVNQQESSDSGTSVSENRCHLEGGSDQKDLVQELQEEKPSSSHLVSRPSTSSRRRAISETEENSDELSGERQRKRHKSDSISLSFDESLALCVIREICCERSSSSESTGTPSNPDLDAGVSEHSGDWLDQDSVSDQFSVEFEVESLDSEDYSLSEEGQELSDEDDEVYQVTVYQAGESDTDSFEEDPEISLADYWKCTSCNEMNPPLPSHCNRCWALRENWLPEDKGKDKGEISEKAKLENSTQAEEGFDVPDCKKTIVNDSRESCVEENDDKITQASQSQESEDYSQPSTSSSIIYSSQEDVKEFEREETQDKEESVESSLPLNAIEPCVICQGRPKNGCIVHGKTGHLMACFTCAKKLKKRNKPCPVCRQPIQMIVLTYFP
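Buffer or medium: Cells held in DMEM | Assay system: Stable mammalian line carrying autodegrading MDM2–luciferase fusion reporter | Quantity: 2000 cells/well | Times: 4 h settle plus 2 h compound, 37 °C | Doses: One concentration, 5 µM, with 0.2% DMSO | Technique: Luminescence with SteadyLite reagent, 15 min at room temperature | Benchmarks: Plate controls and plate blanks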
E-sel TNF inh: blocks E-selectin expression induced by TNF alpha. inhibition, % at 2 µM. HUVEC TNFa-induced E-selectin immunofluorescence, high content. 0.71% of 120,000 active. AID 1246;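 active = inhibition above the batch mean plus 3 SD, and confirmed as a hit on visual image review, cut at about 43% in these data; inconclusive = passes the inhibition cutoff but fails visual image review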;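 note: 0% = TNF-stimulated DMSO wells and 100% = unstimulated control wells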
TNF death inh: inhibitors of TNF-alpha induced necroptosis in Jurkat FADD-/- cells | activation (protection from cell death), % at 10 µM | Jurkat FADD-/- TNF necroptosis rescue, ATP luminescence, 24 h; 0 = TNF only, 100 = no-TNF cells | 0.068% of 220,000 active | AID 463075;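 active = activation, meaning protection from cell death, of at least 50% relative to plate controls; inactive = activation below 50%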;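 note: necroptosis triggered by 40 ng/mL TNF-alpha added together with compound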
HSV augment: HSV replication enhancement; 0.005% of 220,000 active; AID 1956; HSV replication augmentation in cells, fold increase; maximum fold increase; in the data active = maximum fold increase above about 1.5; inconclusive = no clear call, values can overlap the other calls; tested in PC3 cells
zVAD death inh: blocks zVAD induced death of L929 cells; 0.38% of 220,000 active; viability rescue, % at 10 µM; AID 1377; L929 zVAD necroptosis rescue, ATP luminescence, 24 h; with zVAD 60 µM;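 active = activation, scaled between plate controls, above about 75%, limit read from the data; inactive = activation under that limit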;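 note: 0% = zVAD with DMSO and 100% = DMSO alone without zVAD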
Numbers without * were called inactive.

Results for CCOC(=O)/C=C/S(=O)(=O)c1ccc(NC(C)=O)cc1 ?
MDM2 E3 inh: -3.0; E-sel TNF inh: 76.2*; TNF death inh: -18.0; HSV augment: inactive; zVAD death inh: -0.3

How did Cc1c(C(=O)Oc2ccc(-c3cnc4ccccc4n3)cc2)cccc1[N+](=O)[O-] do in these assays?
MDM2 E3 inh: -26.0; TNF death inh: 0.1; HSV augment: inactive; zVAD death inh: 80.8*

What do the screens show for `COc1ccc(-c2ccc(C(=S)N3CCN(C(C)=O)CC3)o2)cc1`?
MDM2 E3 inh: -1.8; E-sel TNF inh: 64.3*; TNF death inh: 1.0; zVAD death inh: -0.1

Results for COc1ccc2nc(NC(=O)C3CCN(S(=O)(=O)c4cccc5nsnc45)CC3)sc2c1 ?
MDM2 E3 inh: -7.2; TNF death inh: -5.5; HSV augment: inactive; zVAD death inh: 77.2*

How did CCCN1CCN(CCCNC(=O)c2cc3c(=O)n(C)c4ccccc4c3n2C)CC1 do in these assays?
MDM2 E3 inh: 3.0; E-sel TNF inh: -5.6; TNF death inh: 1.8; HSV augment: inactive; zVAD death inh: 53.0

How did O=C(CCCOc1ccccc1)Nc1ncccn1 do in these assays?
MDM2 E3 inh: -5.3; E-sel TNF inh: 2.1; TNF death inh: -0.7; zVAD death inh: -0.1

Results for Cc1ccc(NC(=O)Cn2cnc3sc(C(=O)NCCN(C)C)c(C)c3c2=O)cc1Cl ?
MDM2 E3 inh: -3.3; E-sel TNF inh: 50.2*; TNF death inh: -3.0; HSV augment: inactive; zVAD death inh: 11.4

How did CCN(CC)C(=O)COc1ccc(/C=C(\C#N)S(=O)(=O)c2ccccc2)cc1OC do in these assays?
MDM2 E3 inh: -7.3; TNF death inh: -0.1; HSV augment: inactive; zVAD death inh: 0.9

How did COc1ccc(/C=N/OCC(=O)N2CC3(C)CC2CC(C)(C)C3)cc1 (configuration not stated) do in these assays?
MDM2 E3 inh: 1.9; E-sel TNF inh: -18.2; TNF death inh: -1.0; HSV augment: inactive; zVAD death inh: 1.8

How did NNc1ncnc2sc3c(c12)CCC3 do in these assays?
MDM2 E3 inh: -14.9; TNF death inh: -2.1; HSV augment: inactive; zVAD death inh: 7.8

Results for Cc1ccc(/C=C2/NC(=O)N(Cc3ccc(Br)cc3)C2=O)o1 ?
MDM2 E3 inh: 31.8*; TNF death inh: 0.6; HSV augment: inactive; zVAD death inh: 1.0

Results for CCOC(=O)c1nn(-c2ccc(F)cc2)c2nc(CC(C)C)c(C#N)c(=O)n12 ?
MDM2 E3 inh: 34.9*; E-sel TNF inh: 5.8; TNF death inh: -1.3; HSV augment: inactive; zVAD death inh: -0.7

Results for O=C(N/N=C/c1ccccc1[N+](=O)[O-])c1cnccn1 ?
MDM2 E3 inh: -4.5; TNF death inh: 0.5; HSV augment: inactive; zVAD death inh: 1.5

What do the screens show for `CCOC(=O)C1C(=O)NC(c2ccccc2)=NC1c1cccc(Br)c1` (configuration not stated)?
MDM2 E3 inh: -8.9; E-sel TNF inh: 3.4; TNF death inh: -0.2; HSV augment: inactive; zVAD death inh: 0.8

How did COc1ccccc1OCC(=O)Nc1cc(S(=O)(=O)N2CCCCC2)ccc1N1CCCCC1 do in these assays?
MDM2 E3 inh: 78.0*; E-sel TNF inh: -2.2; TNF death inh: 3.5; HSV augment: inactive; zVAD death inh: -0.1

Results for Cc1ccc(NC(=O)c2cc3ccccc3o2)cc1S(=O)(=O)N(C)C ?
MDM2 E3 inh: -21.0; E-sel TNF inh: -14.0; TNF death inh: -2.5; HSV augment: inactive; zVAD death inh: 0.7

Results for CCC(=O)Nc1nc2ccc([N+](=O)[O-])cc2s1 ?
TNF death inh: -10.8; HSV augment: inactive; zVAD death inh: 74.1

Results for Cc1ccc(NC(=O)Cn2cnc3c(cnn3C(C)(C)C)c2=O)cc1 ?
MDM2 E3 inh: -18.3; TNF death inh: 2.4; HSV augment: inactive; zVAD death inh: 84.5*

Results for C/C(=N\NC(=O)c1cccc(C)c1)c1ccc(N2CCOCC2)cc1 ?
MDM2 E3 inh: -11.7; E-sel TNF inh: 99.8*; TNF death inh: 1.9; zVAD death inh: 0.3

What do the screens show for `COc1ccc(N2C(=S)N=C(Nc3ccccc3)C23CCCCC3)cc1`?
MDM2 E3 inh: 30.1*; E-sel TNF inh: 13.4; TNF death inh: 0.6; zVAD death inh: 2.5

Results for Cc1cc(NC(=O)C2CC2)ncc1NC(=O)C12CC3CC(CC(C3)C1)C2 ?
MDM2 E3 inh: 30.1*; TNF death inh: 0.9; HSV augment: inactive; zVAD death inh: 8.3

Results for CN(C(=S)NC(=O)Cc1ccccc1)c1ccccc1 ?
MDM2 E3 inh: -14.2; TNF death inh: 3.1; HSV augment: inactive; zVAD death inh: -0.3

Results for CCCCC(=O)/C=C/n1c(=S)oc2ccccc21 ?
MDM2 E3 inh: 68.5*; E-sel TNF inh: 3.4; TNF death inh: -8.4; HSV augment: inactive; zVAD death inh: 1.7

How did CCCCOC(=O)Nc1nnc(Cc2ccc(Cl)cc2)s1 do in these assays?
MDM2 E3 inh: -10.7; E-sel TNF inh: -28.6; TNF death inh: 3.6; HSV augment: inactive; zVAD death inh: 13.5

What do the screens show for `CCOC(=O)C1CCCN(c2ncnc3c2cnn3-c2ccc(OC)cc2)C1` (configuration not stated)?
MDM2 E3 inh: -17.2; TNF death inh: 1.0; HSV augment: inactive; zVAD death inh: -0.2

How did Cc1cc(C(=O)N/N=C/c2ccc[nH]2)no1 do in these assays?
MDM2 E3 inh: -9.7; TNF death inh: 2.3; HSV augment: inactive; zVAD death inh: 0.2

What do the screens show for `Cc1cc(C(=O)Nc2ccccc2)oc(=O)c1`?
MDM2 E3 inh: -5.6; TNF death inh: 0.1; HSV augment: inactive; zVAD death inh: -0.5

Results for COc1cc(C2C(C#N)=C(N)Oc3cc(C)n(CCc4ccccc4)c(=O)c32)cc2c1OCO2 (configuration not stated) ?
MDM2 E3 inh: -9.1; E-sel TNF inh: 95.0*; TNF death inh: -0.5; HSV augment: inactive; zVAD death inh: 0.1

How did O=C(Nc1ccc(N2CCOCC2)cc1)c1nc2ccccc2s1 do in these assays?
TNF death inh: -0.9; HSV augment: inactive; zVAD death inh: -0.3

Results for O=C(Oc1ccc(-c2cnc3ccccc3n2)cc1)c1ccco1 ?
MDM2 E3 inh: -38.2; E-sel TNF inh: 10.7; TNF death inh: -0.1; HSV augment: inactive; zVAD death inh: 78.8*

What do the screens show for `CC(=O)c1c(C)[nH]c(C(=O)Nc2ccc(Cl)c(S(=O)(=O)N(C)C)c2)c1C`?
MDM2 E3 inh: -8.2; E-sel TNF inh: 1.4; TNF death inh: -1.8; HSV augment: inactive; zVAD death inh: 65.6
